According to ChEMBL document CHEMBL5712885, “A chromatin activity-based chemoproteomic approach reveals a transcriptional repressome for gene-specific silencing” (Nat Commun, 2014):
Calls of active or inactive are those of the source. No cut-off for these calls is given here. Where a SMILES comes first, the peptide text is derived from it. The star is where a group is joined. Cbz = O=C(OCc1ccccc1)*

What was measured:
RAW264.7 [1] = assay: Upregulation of C-Myc protein expression in LPS tolerant mouse RAW264.7 cells at 10 uM upto 4 hrs in presence of LPS by immunoblot analysis; format: functional, cell-based
RAW264.7 [2] = assay: Upregulation of C-Myc protein expression in LPS tolerant mouse RAW264.7 cells with G9a knock down at 10 uM upto 4 hrs in presence of LPS by immunoblot analysis; format: functional, cell-based
RAW264.7 [3] = assay: Upregulation of C-Myc protein expression in LPS tolerant mouse RAW264.7 cells in presence of G9a/LPS at 10 uM upto 4 hrs by immunoblot analysis; format: functional, cell-based
RAW264.7 [4] = assay: Cytotoxicity against mouse RAW264.7 cells assessed as reduction in cell survival at 1 uM after 9 days Giemsa staining based assay; format: toxicity; settings: raw264.7, 216 h, time 9 day
In short: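 Raw264.7 cells plated at 50, 100 and 200 viable cells in duplicate wells, primed 48 h with 100 ng ml⁻¹ LPS, then given fresh media containing 1 μM inhibitor. Grown 9 days, then fixed in methanol-acetic acid (3:1) and stained 30 min with 10% Giemsa. Colonies over 20 cells counted. Survival expressed as percent of colonies on plates without LPS or inhibitor.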

[5] = target: T1, Histone-lysine N-methyltransferase EHMT2 (Mus musculus) (UniProt Q9Z148); settings: C57BL/6, BMDM, dose 250.0 nM, time 16.0 hrs
T1 sequence (whole entry): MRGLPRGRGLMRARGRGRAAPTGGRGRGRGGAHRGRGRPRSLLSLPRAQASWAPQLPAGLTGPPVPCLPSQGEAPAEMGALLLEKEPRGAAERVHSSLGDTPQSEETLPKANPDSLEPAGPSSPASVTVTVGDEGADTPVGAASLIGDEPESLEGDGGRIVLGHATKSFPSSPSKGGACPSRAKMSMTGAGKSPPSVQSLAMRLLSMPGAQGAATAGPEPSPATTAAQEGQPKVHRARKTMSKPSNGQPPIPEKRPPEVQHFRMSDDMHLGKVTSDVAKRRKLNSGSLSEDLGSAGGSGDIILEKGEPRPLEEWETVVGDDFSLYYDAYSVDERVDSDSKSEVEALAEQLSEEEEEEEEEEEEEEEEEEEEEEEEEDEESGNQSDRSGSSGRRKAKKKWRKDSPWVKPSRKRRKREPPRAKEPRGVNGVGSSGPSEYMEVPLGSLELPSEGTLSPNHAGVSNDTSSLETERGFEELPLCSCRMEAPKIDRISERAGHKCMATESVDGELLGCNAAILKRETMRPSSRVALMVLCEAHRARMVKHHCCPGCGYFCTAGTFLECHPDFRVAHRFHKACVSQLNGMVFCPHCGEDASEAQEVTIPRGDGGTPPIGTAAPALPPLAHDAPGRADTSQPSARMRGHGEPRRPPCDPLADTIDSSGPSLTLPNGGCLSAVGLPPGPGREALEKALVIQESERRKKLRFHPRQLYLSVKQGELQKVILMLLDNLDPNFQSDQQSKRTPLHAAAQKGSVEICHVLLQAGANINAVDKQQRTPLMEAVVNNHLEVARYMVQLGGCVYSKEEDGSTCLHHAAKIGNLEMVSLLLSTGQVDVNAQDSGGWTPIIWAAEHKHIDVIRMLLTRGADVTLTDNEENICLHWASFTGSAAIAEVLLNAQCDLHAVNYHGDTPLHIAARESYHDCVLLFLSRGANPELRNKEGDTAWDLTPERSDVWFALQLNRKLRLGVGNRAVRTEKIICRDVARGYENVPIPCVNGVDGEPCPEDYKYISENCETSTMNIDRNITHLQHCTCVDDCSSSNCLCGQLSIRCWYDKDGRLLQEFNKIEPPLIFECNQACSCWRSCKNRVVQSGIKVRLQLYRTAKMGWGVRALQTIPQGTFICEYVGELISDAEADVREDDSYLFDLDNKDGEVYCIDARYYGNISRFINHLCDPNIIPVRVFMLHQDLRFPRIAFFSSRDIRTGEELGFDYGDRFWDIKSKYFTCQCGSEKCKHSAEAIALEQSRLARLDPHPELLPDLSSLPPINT

[6] = target: T1, Histone-lysine N-methyltransferase EHMT2 (Mus musculus); settings: C57BL/6, RAW264.7, dose 250.0 nM, time 16.0 hrs
[7] = target: T1, Histone-lysine N-methyltransferase EHMT2 (Mus musculus); settings: C57BL/6, RAW264.7, dose 250.0 nM, time 16.0 hrs; remark: listed apart in the source
[8] = target: T1, Histone-lysine N-methyltransferase EHMT2 (Mus musculus); settings: C57BL/6, BMDM, dose 250.0 nM, time 16.0 hrs; remark: listed apart in the source
[9] = target: T1, Histone-lysine N-methyltransferase EHMT2 (Mus musculus); settings: C57BL/6, BMDM, dose 250.0 nM, time 16.0 hrs; remark: listed apart in the source
[10] = target: T1, Histone-lysine N-methyltransferase EHMT2 (Mus musculus); settings: C57BL/6, BMDM, dose 250.0 nM, time 16.0 hrs; remark: listed apart in the source
RAW264.7 [11] = assay: Down regulation of c-Myc protein expression in LPS tolerant mouse RAW264.7 cells at 1 ug/ml upto 90 mins in presence of LPS by immunoblot analysis; format: functional, cell-based; settings: dose 1.0 µg/ml
In short: (§1)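 Raw264.7 cells (shRNA G9a-knockdown line with ≥90% knockdown, or empty-vector control) primed with 100 ng ml⁻¹ LPS for 24 h, then given 1 µg ml⁻¹ cycloheximide for indicated times. c-Myc was detected by anti-c-Myc immunoblot with γ-tubulin loading control. Bands were quantified by densitometry and plotted, and half-life was read from the fitted curve.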

RAW264.7 [12] = assay: Down regulation of c-Myc protein expression in LPS tolerant mouse RAW264.7 cells with G9a knockdown at 1 ug/ml upto 90 mins by immunoblot analysis; format: functional, cell-based; settings: dose 1.0 µg/ml; in short: as §1
RAW264.7 [13] = assay: Down regulation of c-Myc protein expression in LPS tolerant mouse RAW264.7 cells with G9a overexpression at 1 ug/ml upto 90 mins in presence of LPS by immunoblot analysis; format: functional, cell-based; settings: dose 1.0 µg/ml

CC(C)C[C@@H](C=O)NC(=O)[C@H](CC(C)C)NC(=O)[C@H](CC(C)C)NC(=O)OCc1ccccc1 (Cbz-Leu-Leu-Leu-aldehyde)
Activity (RAW264.7 [1]): Active
Activity (RAW264.7 [2]): Active
Activity (RAW264.7 [3]): inactive

COc1cc2c(NC3CCN(C(C)C)CC3)nc(C3CCCCC3)nc2cc1OCCCN1CCCC1
Activity (RAW264.7 [4]): Toxic
inhibition [5]: Active
inhibition [6]: Active
inhibition [7]: Active
inhibition [8]: Active
inhibition [9]: Active
inhibition [10]: Active

C[C@@H]1C[C@@H]([C@H](O)CC2CC(=O)NC(=O)C2)C(=O)[C@@H](C)C1
Activity (RAW264.7 [11]): Active
Activity (RAW264.7 [12]): Active
Activity (RAW264.7 [13]): inactive
